The results in this text go back to ChEMBL document CHEMBL1148437, “Synthesis, structure-activity relationships, and mechanism of drug resistance of D- and L-beta-3'-fluoro-2',3'-unsaturated-4'-thionucleosides as anti-HIV agents” (J Med Chem, 2004).

pEC50, pIC50: −log10 of the molar value. Bounds are passed on as bounds.

The nature of test [1]: Compounds were evaluated for their potential toxic effect on uninfected […] cells. The format is ADME, cell-based. The following applies: Chlorocebus sabaeus. The gist of the method: (§1)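 Uninfected cells were seeded in 10-fold serial drug dilutions: Vero at 5×10^3, CEM at 2.5×10^3 and PHA-stimulated PBM at 5×10^4 cells/well. Vero were incubated 3 days, CEM 4 days and PBM 5 days, at 37 °C in 5% CO2. MTT was added overnight, followed by solubilization for 5 h and reading at 570 nm. IC50 was derived by the median effect method.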

Test [2] deals with PBMC. Nature of the test: (§2) Anti-HIV activity in Human peripheral blood mononuclear (PBM) cells. The format is functional. In a few lines: (§3)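 PHA-stimulated (2-3 days) human PBM cells from healthy seronegative donors, Ficoll-Hypaque isolated; bulk infection 1 h (HIV-1 LAI reference; xxBru clone), 100 TCID50/1×10^7 cells (flask) or 200 TCID50/6×10^5 cells/well; 10-fold serial dilutions; RPMI-1640, 16% FBS, IL-2, DEAE-dextran; 5 days 37 °C; supernatant RT activity (poly(rA)·oligo(dT), 3H-TTP); EC50/EC90 by median effect method.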

Test [3] is described as follows: Compounds were evaluated for their potential toxic effect on uninfected PHA-stimulated human Peripheral blood mononuclear (PBM) cells. The format is ADME. The gist of the method:
as §1

The test system of test [4] is PBMC. The description is as §2. The format is functional, cell-based. In a few lines: as §3
A short description of test [5]: Compounds were evaluated for their potential toxic effect on uninfected PHA-stimulated human T-lymphoblastoid cell line (CEM). The format is ADME. In a few lines: as §1
Test [6] has as its system PBMC. Nature of the test: Antiviral activity against wild type HIV virus(xxBRU) in Human peripheral blood mononuclear (PBM) cells. The format is functional. In a few lines:
as §3

In test [7] the test system is PBMC. The experiment in a line: Antiviral activity against drug-resistant HIV-1 virus (M184v) in Human peripheral blood mononuclear (PBM) cells. The format is functional. The gist of the method: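 PHA-stimulated (2-3 days) human PBM cells from seronegative donors infected 1 h in bulk with molecular clone HIV-1 M184Vpitt, then cultured with 10-fold serial compound dilutions in IL-2–supplemented RPMI-1640, 5 days, 37 °C, 5% CO2. Supernatant virus pelleted and assayed for RT activity (poly(rA)·oligo(dT), 3H-TTP, 2 h, 37 °C). EC50/EC90 from concentration-response curves by median effect method.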

As usually defined, the pIC50 is the negative decadic logarithm of the IC50, by convention in mol/L. A lower pIC50 goes with a large IC50. What is called EC90 is the point of the concentration-response curve where the effect stands at 90%. A higher EC90 goes with weaker potency. For orientation: pEC50 means −log10 of the EC50, conventionally taken in molar units. Consider `Nc1ccn([C@H]2C=C(F)[C@@H](CO)S2)c(=O)n1`, for which the pIC50 in test [1], in test [3] and in test [5] was less than 4.00 in each case. In the test on PBMC [2], the concentration for an effect of 90% (EC90) is greater than 100 µM. Further, the negative-log EC50 (pEC50) in the test with PBMC [4] is less than 4.00.
On to `Cc1cn([C@H]2C[C@H](N=[N+]=[N-])[C@@H](CO)O2)c(=O)[nH]c1=O` [ZIDOVUDINE], for which the concentration for an effect of 90% (EC90) in the test with PBMC [6] amounted to 0.01 µM; in the test on PBMC [2], 0.01 µM; in the test with PBMC [7], 0.003 µM. In addition, the pIC50 in test [1] was 4.54; in test [3], less than 4.00; in test [5] it was 4.84.
Regarding `Cc1cn([C@H]2C=C(F)[C@@H](CO)S2)c(=O)[nH]c1=O`, the pIC50 in test [1], in test [3] and in test [5] was less than 4.00 in each case. The molecule also yielded an EC90 with PBMC [2] greater than 100 µM. Further, the negative logarithm of the EC50 (pEC50) in the test on PBMC [4] is less than 4.00.
Consider `Nc1ccn([C@@H]2C=C(F)[C@H](CO)S2)c(=O)n1`, for which the concentration for an effect of 90% (EC90) in the test on PBMC [6] is 1.7 µM; in the test on PBMC [2] it was 1.7 µM; in the test with PBMC [7] it was greater than 100 µM. The negative-log IC50 (pIC50) in test [1], in test [3] and in test [5] was less than 4.00 each time. The molecule also showed a pEC50 with PBMC [4] of 6.89.
`Nc1ncnc2c1ncn2[C@H]1C=C(F)[C@@H](CO)S1`: the pIC50 in test [1], in test [3] and in test [5] was less than 4.00 in each case. This molecule also yielded a concentration for an effect of 90% (EC90) in the test on PBMC [2] greater than 100 µM. This molecule also gave a pEC50 in the test on PBMC [4] of less than 4.00.
For the molecule `Cc1cn([C@@H]2C=C(F)[C@H](CO)S2)c(=O)[nH]c1=O`, the pIC50 in test [1] was less than 4.00; in test [3], less than 4.00; in test [5], no more than 4.00. Also, in the test on PBMC [2], the concentration for an effect of 90% (EC90) was greater than 100 µM. This molecule also gave a pEC50 in the test with PBMC [4] of less than 4.00.
With `Nc1nc(O)c2ncn([C@H]3C=C(F)[C@@H](CO)S3)c2n1`, the pIC50 in test [1], in test [3] and in test [5] was less than 4.00 each time. This molecule displayed an EC90 with PBMC [2] greater than 100 µM. The same molecule had a pEC50 in the test on PBMC [4] of 4.63.
For the molecule `O=c1ccn([C@@H]2C=C(F)[C@H](CO)S2)c(=O)[nH]1`, the negative logarithm of the IC50 (pIC50) in test [1], in test [3] and in test [5] was less than 4.00 throughout. Further, in the test on PBMC [2], the EC90 is greater than 100 µM. The negative logarithm of the EC50 (pEC50) in the test with PBMC [4] is less than 4.00.
On to `Nc1nc(=O)n([C@H]2C=C(F)[C@@H](CO)S2)cc1F`, for which the negative logarithm of the IC50 (pIC50) in test [1], in test [3] and in test [5] was less than 4.00 each time. This molecule showed an EC90 in the test with PBMC [2] greater than 100 µM. Besides, in the test with PBMC [4], the pEC50 was less than 4.00.
Regarding `Nc1ncnc2c1ncn2[C@@H]1C=C(F)[C@H](CO)S1`, the pIC50 in test [1], in test [3] and in test [5] was less than 4.00 throughout. This molecule also had an EC90 in the test with PBMC [2] of 57 µM. Besides, the pEC50 in the test on PBMC [4] was 4.83.
With `Nc1nc(O)c2ncn([C@@H]3C=C(F)[C@H](CO)S3)c2n1`, the negative-log IC50 (pIC50) in test [1], in test [3] and in test [5] was less than 4.00 each time. Moreover, the EC90 in the test with PBMC [2] is greater than 100 µM. Moreover, the negative-log EC50 (pEC50) in the test with PBMC [4] is 4.36.
As for `OC[C@@H]1S[C@H](n2cnc3c(O)ncnc32)C=C1F`, the negative-log IC50 (pIC50) in test [1], in test [3] and in test [5] was less than 4.00 each time. The molecule also displayed a concentration for an effect of 90% (EC90) in the test with PBMC [2] greater than 100 µM. In addition, the pEC50 in the test with PBMC [4] is less than 4.00.
Turning to `Nc1nc(=O)n([C@@H]2C=C(F)[C@H](CO)S2)cc1F`, the concentration for an effect of 90% (EC90) in the test on PBMC [6] is 0.35 µM; in the test on PBMC [2] it was 0.35 µM; in the test with PBMC [7] it was greater than 100 µM. The pIC50 was 4.06 in test [1], less than 4.00 in test [3] and less than 4.00 in test [5]. The same molecule gave a pEC50 in the test on PBMC [4] of 7.51.
`Nc1ccn([C@@H]2CS[C@H](CO)O2)c(=O)n1` [LAMIVUDINE] had a 90% effect concentration (EC90) with PBMC [6] of 0.08 µM.
`O=c1ccn([C@H]2C=C(F)[C@@H](CO)S2)c(=O)[nH]1`: the pIC50 in test [1], in test [3] and in test [5] was less than 4.00 throughout. In the test with PBMC [2], this molecule showed a concentration for an effect of 90% (EC90) greater than 100 µM. In the test on PBMC [4], the pEC50 is less than 4.00.
Take `OC[C@H]1S[C@@H](n2cnc3c(O)ncnc32)C=C1F`: the pIC50 in test [1], in test [3] and in test [5] was less than 4.00 in each case. Besides, the concentration for an effect of 90% (EC90) in the test with PBMC [2] is greater than 100 µM. Moreover, the negative-log EC50 (pEC50) with PBMC [4] was less than 4.00.
